From ChEMBL document CHEMBL1133087, “Radioiodinated N-(2-diethylaminoethyl)benzamide derivatives with high melanoma uptake: structure-affinity relationships, metabolic fate, and intracellular localization” (J Med Chem, 2000)

Key:
Mus musculus [1] = assay: Biodistribution was studied by injecting intravenously into C57B1/6 mice bearing subcutaneously transplanted B16 kidney after 6 hr.; type: ADME, organism-based; settings: in vivo, iv
Mus musculus [2] = assay: Biodistribution was studied by injecting intravenously into C57B1/6 mice bearing subcutaneously transplanted B16 brain after 6 hr.; type: ADME, organism-based; settings: in vivo, iv
Mus musculus [3] = assay: Biodistribution was studied by injecting intravenously into C57B1/6 mice bearing subcutaneously transplanted B16 liver after 6 hr.; type: ADME, organism-based; settings: in vivo, iv
Mus musculus [4] = assay: Biodistribution was studied by injecting intravenously into C57B1/6 mice bearing subcutaneously transplanted B16 lung after 6 hr.; type: ADME, organism-based; settings: in vivo, iv
Mus musculus [5] = assay: Biodistribution was studied by injecting intravenously into C57B1/6 mice bearing subcutaneously transplanted B16 blood after 6 hr.; type: ADME, organism-based; settings: in vivo, iv
Mus musculus [6] = assay: Biodistribution was studied by injecting intravenously into C57B1/6 mice bearing subcutaneously transplanted B16 melanoma after 6 hr.; type: ADME, organism-based; settings: in vivo, iv
Mus musculus [7] = assay: Biodistribution was studied by injecting intravenously into C57B1/6 mice bearing subcutaneously transplanted B16 liver after 1 hr.; type: ADME, organism-based; settings: in vivo, iv
Mus musculus [8] = assay: Biodistribution was studied by injecting intravenously into C57B1/6 mice bearing subcutaneously transplanted B16 heart after 1 hr.; type: ADME, organism-based; settings: in vivo, iv
Mus musculus [9] = assay: Biodistribution was studied by injecting intravenously into C57B1/6 mice bearing subcutaneously transplanted B16 blood after 1 hr.; type: ADME, organism-based; settings: in vivo, iv
[10] = The lipophilicity was measured in an octanol/water system at pH 7.4.; type: physicochemical
How it was run: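 HPLC-purified no-carrier-added radioiodinated benzamide was added to 0.067 M phosphate buffer at pH 7.4 with an equal volume of 1-octanol. The mixture was vortexed to equilibrium, centrifuged and the phases separated. Each phase was γ-counted, with log P = log(cpm octanol/cpm buffer).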

Mus musculus [11] = assay: Biodistribution was studied by injecting intravenously into C57B1/6 mice bearing subcutaneously transplanted B16 muscle after 1 hr.; type: ADME, organism-based, Muscle tissue; settings: in vivo, iv
Mus musculus [12] = assay: Biodistribution was studied by injecting intravenously into C57B1/6 mice bearing subcutaneously transplanted B16 spleen after 1 hr.; type: ADME, organism-based; settings: in vivo, iv
Mus musculus [13] = assay: Biodistribution was studied by injecting intravenously into C57B1/6 mice bearing subcutaneously transplanted B16 lung after 1 hr.; type: ADME, organism-based; settings: in vivo, iv
Mus musculus [14] = assay: Biodistribution was studied by injecting intravenously into C57B1/6 mice bearing subcutaneously transplanted B16 melanoma after 1 hr.; type: ADME, organism-based; settings: in vivo, iv
Mus musculus [15] = assay: Biodistribution was studied by injecting intravenously into C57B1/6 mice bearing subcutaneously transplanted B16 heart after 6 hr.; type: ADME, organism-based; settings: in vivo, iv
Mus musculus [16] = assay: Biodistribution was studied by injecting intravenously into C57B1/6 mice bearing subcutaneously transplanted B16 […] after 6 hr.; type: ADME, organism-based; settings: in vivo, iv
Mus musculus [17] = assay: Biodistribution was studied by injecting intravenously into C57B1/6 mice bearing subcutaneously transplanted B16 muscle after 6 hr.; type: ADME, organism-based, Muscle tissue; settings: in vivo, iv
Mus musculus [18] = assay: Biodistribution was studied by injecting intravenously into C57B1/6 mice bearing subcutaneously transplanted B16 brain after 1 hr.; type: ADME, organism-based; settings: in vivo, iv
Mus musculus [19] = assay: Biodistribution was studied by injecting intravenously into C57B1/6 mice bearing subcutaneously transplanted B16 kidney after 1 hr.; type: ADME, organism-based; settings: in vivo, iv
Mus musculus [20] = assay: Biodistribution was studied by injecting intravenously into C57B1/6 mice bearing subcutaneously transplanted B16 melanoma after 24 hr.; type: ADME, organism-based; settings: in vivo, iv
Mus musculus [21] = assay: Biodistribution was studied by injecting intravenously into C57B1/6 mice bearing subcutaneously transplanted B16 blood after 24 hr; type: ADME, organism-based; settings: in vivo, iv
Mus musculus [22] = assay: Biodistribution was studied by injecting intravenously into C57B1/6 mice bearing subcutaneously transplanted B16 heart after 24 hr.; type: ADME, organism-based; settings: in vivo, iv
Mus musculus [23] = assay: Biodistribution was studied by injecting intravenously into C57B1/6 mice bearing subcutaneously transplanted B16 liver after 24 hr.; type: ADME, organism-based; settings: in vivo, iv
Mus musculus [24] = assay: Amount of urinary radioactivity collected within 4 hr after iv injection into C57B1/6 mice was analyzed by RP-HPLC.; type: ADME, organism-based, Urine; settings: in vivo
Mus musculus [25] = assay: Biodistribution was studied by injecting intravenously into C57B1/6 mice bearing subcutaneously transplanted B16 lung after 24 hr.; type: ADME, organism-based; settings: in vivo, iv
Mus musculus [26] = assay: Biodistribution was studied by injecting intravenously into C57B1/6 mice bearing subcutaneously transplanted B16 spleen after 24 hr.; type: ADME, organism-based; settings: in vivo, iv
Mus musculus [27] = assay: Biodistribution was studied by injecting intravenously into C57B1/6 mice bearing subcutaneously transplanted B16 muscle after 24 hr.; type: ADME, organism-based, Muscle tissue; settings: in vivo, iv
Mus musculus [28] = assay: Biodistribution was studied by injecting intravenously into C57B1/6 mice bearing subcutaneously transplanted B16 kidney after 24 hr.; type: ADME, organism-based; settings: in vivo, iv
Mus musculus [29] = assay: Biodistribution was studied by injecting intravenously into C57B1/6 mice bearing subcutaneously transplanted B16 brain after 24 hr.; type: ADME, organism-based; settings: in vivo, iv

ID/g (Mus musculus [1]) [%]	ID/g (Mus musculus [2]) [%]	ID/g (Mus musculus [3]) [%]	ID/g (Mus musculus [4]) [%]	ID/g (Mus musculus [5]) [%]	ID/g (Mus musculus [6]) [%]	ID/g (Mus musculus [7]) [%]	ID/g (Mus musculus [8]) [%]	ID/g (Mus musculus [9]) [%]	logD [10]	ID/g (Mus musculus [11]) [%]	ID/g (Mus musculus [12]) [%]	ID/g (Mus musculus [13]) [%]	ID/g (Mus musculus [14]) [%]	ID/g (Mus musculus [15]) [%]	ID/g (Mus musculus [16]) [%]	ID/g (Mus musculus [17]) [%]	ID/g (Mus musculus [18]) [%]	ID/g (Mus musculus [19]) [%]	ID (Mus musculus [24]) [%]	SMILES	also measured
0.17	0.02	0.23	0.41	0.33	2.32	1.23	0.63	0.9	1.16	0.38	1.26	1.41	8.06	0.13	0.31	0.08	0.15	1.81		CCN(CC)CCNC(=O)c1cc(OC)ccc1I	
3.95	0.08	3.43	1.06	0.85	6.92	4.92	1.17	1.93	1.62	0.61	2	3.12	4.66	0.45	1.57	0.28	0.18	6.89		CCN(CC)CCNC(=O)c1cc(I)c(N)cc1OC	
1.97	0.19	9.86	3.02	2.56	23.32	8.03	2.1	3.3	1.78	1.37	6.55	5.53	21.87	1.05	2.09	0.44	0.62	5.09	16	CCN(CC)CCNC(=O)c1cc(I)c(NC(C)=O)cc1OC	ID/g (Mus musculus [20]): 16.06%; ID/g (Mus musculus [21]): 0.21%; ID/g (Mus musculus [22]): 0.09%; ID/g (Mus musculus [23]): 3.72%; ID/g (Mus musculus [25]): 0.25%; ID/g (Mus musculus [26]): 0.17%; ID/g (Mus musculus [27]): 0.03%; ID/g (Mus musculus [28]): 0.4%; ID/g (Mus musculus [29]): 0.02%
0.41	0.04	0.26	0.19	0.14	6.8	0.88	0.46	0.46	1.26	0.19	2.5	1.15	7.73	0.09	0.15	0.04	0.5	1.71	71	CCN(CC)CCNC(=O)c1cc(I)ccc1OC	
